# Data reported in ChEMBL document CHEMBL1147538, “Antibacterial activity of glycine betaine analogues: involvement of osmoporters” (Bioorg Med Chem Lett, 2004).
# What was measured:
# Type in all cases: functional, organism-based
# Escherichia coli = experiment: Effect (1 mM) on Escherichia coli growth under stressing conditions; Expressed as absorbance (OD) at 570 nm; Control 1.24 nm
# Summary of the method: (§1)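 Aerobic culture in a defined classic medium (M63, M9, SMM or LAS, chosen per species). Hyperosmotic stress was imposed with NaCl at 0.3–0.5 M final, set by each bacterium's salt tolerance. Each betaine analogue was added at 1 mM. Bacterial yield was read as absorbance at 570 nm and compared with a control culture without analogue.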
# Enterococcus faecalis = experiment: Effect (1 mM) on Enterococcus faecalis growth under stressing conditions; Expressed as absorbance (OD) at 570 nm; Control 1.16 nm
# Summary of the method: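 Enterococcus was grown aerobically in defined M9 medium made hyperosmotic with NaCl (0.3–0.5 M final, set by tolerance). Each betaine analogue was supplied at 1 mM. Yield was read as OD at 570 nm against an untreated control.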
# Citrobacter freundii = experiment: Effect (1 mM) on Citrobacter freundii growth under stressing conditions; Expressed as absorbance (OD) at 570 nm; Control 1.09 nm; summary of the method: as §1
# Pseudomonas aeruginosa = experiment: Effect (1 mM) on Pseudomonas aeruginosa growth under stressing conditions; Expressed as absorbance (OD) at 570 nm; Control 1.24 nm
# Klebsiella pneumoniae = experiment: Effect (1 mM) on Klebsiella pneumoniae growth under stressing conditions; Expressed as absorbance (OD) at 570 nm; Control 1.80 nm; summary of the method: as §1
# Serratia marcescens = experiment: Effect (1 mM) on Serratia marcescens growth under stressing conditions; Expressed as absorbance (OD) at 570 nm; Control 1.03 nm; summary of the method: as §1
# Dickeya chrysanthemi = experiment: Effect (1 mM) on Erwinia chrysanthemi growth under stressing conditions; Expressed as absorbance (OD) at 570 nm; Control 1.97 nm; summary of the method: as §1
# [1] = system: Corynebacterium glutamicum; experiment: Effect (1 mM) on Corynebacterium glutamicum growth under stressing conditions; Expressed as absorbance (OD) at 570 nm; Control 0.87 nm; summary of the method: as §1
# Acinetobacter baumannii = experiment: Effect (1 mM) on Acinetobacter baumannii growth under stressing conditions; Expressed as absorbance (OD) at 570 nm; Control 1.14 nm; summary of the method: as §1
# Salmonella enterica = experiment: Effect (1 mM) on Salmonella enterica growth under stressing conditions; Expressed as absorbance (OD) at 570 nm; Control 1.23 nm; summary of the method: as §1
# Enterobacter cloacae = experiment: Effect (1 mM) on Enterobacter cloacae growth under stressing conditions; Expressed as absorbance (OD) at 570 nm; Control 1.25 nm; summary of the method: as §1
# Brevibacterium linens = experiment: Effect (1 mM) on Brevibacterium linens growth under stressing conditions; Expressed as absorbance (OD) at 570 nm; Control 1.76 nm
# Sinorhizobium meliloti = experiment: Effect (1 mM) on Sinorhizobium meliloti growth under stressing conditions; Expressed as absorbance (OD) at 570 nm; Control 1.46 nm
# Bacillus subtilis = experiment: Effect (1 mM) on Bacillus subtilis growth under stressing conditions; Expressed as absorbance (OD) at 570 nm; Control 3.20 nm; summary of the method: as §1
# Aeromonas hydrophila = experiment: Effect (1 mM) on Aeromonas hydrophila growth under stressing conditions; Expressed as absorbance (OD) at 570 nm; Control 1.65 nm; summary of the method: as §1
SMILES,Absorbance (Escherichia coli),Absorbance (Enterococcus faecalis),Absorbance (Citrobacter freundii),Absorbance (Pseudomonas aeruginosa),Absorbance (Klebsiella pneumoniae),Absorbance (Serratia marcescens),Absorbance (Dickeya chrysanthemi),Absorbance [1],Absorbance (Acinetobacter baumannii),Absorbance (Salmonella enterica),Absorbance (Enterobacter cloacae),Absorbance (Brevibacterium linens),Absorbance (Sinorhizobium meliloti),Absorbance (Bacillus subtilis),Absorbance (Aeromonas hydrophila)
C[N+](C)(CC(=O)O)Cc1ccc([N+](=O)[O-])cc1,0.09,1.23,0.03,0.16,0.23,0.07,0.06,0.33,0.19,0.07,0.24,1.74,1.85,0.18,0.06
COc1cccc(C[N+](C)(C)CC(=O)O)c1,0.18,1.12,1.23,1.07,0.7,0.48,0.25,0.63,1.16,1.11,1.11,1.45,1.7,3.2,1.05
C[N+](C)(CC(=O)O)Cc1ccccc1[N+](=O)[O-],0.08,1.3,0.06,0.11,0.4,0.09,0.11,0.26,0.72,0.23,0.46,1.52,1.9,3.06,0.2
C[N+](C)(CC(=O)O)Cc1ccccc1,0.12,1.24,1.32,0.06,0.46,0.21,0.22,0.43,0.93,1.24,1.05,0.88,2.3,3.2,0.16
